In ChEMBL document CHEMBL1154310, “Stereoselective synthesis and antimicrobial activity of benzofuran-based (1E)-1-(piperidin-1-yl)-N2-arylamidrazones” (2009):
Values after ≈ are worked out from the molar mass of the structure shown. Active and inactive are the calls of the source. The calls are words filed in the database; no cut-off is given here.

Key:
Escherichia coli [1] = assay: Ratio of compound to amoxicilline activity against Escherichia coli at 5 mg/ml after 24 to 48 hrs by agar diffusion technique; type: functional
Staphylococcus aureus [2] = assay: Ratio of compound to amoxicilline activity against Staphylococcus aureus at 5 mg/ml after 24 to 48 hrs by agar diffusion technique; type: functional
Geotrichum candidum [3] = assay: Ratio of compound to grisofulvin activity against Geotrichum candidum at 5 mg/ml after 24 to 48 hrs by agar diffusion technique; type: functional
Pseudomonas aeruginosa [4] = assay: Ratio of compound to amoxicilline activity against Pseudomonas aeruginosa at 5 mg/ml after 24 to 48 hrs by agar diffusion technique; type: functional
Candida albicans [5] = assay: Antifungal activity against Candida albicans at 5 mg/ml after 24 to 48 hrs by agar diffusion technique; type: functional; conditions: read-out: IZ
Procedure, shortened: (§1)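 Clinical fungal or yeast isolates were seeded on malt extract agar (pH 5.4). 1 cm holes received 100 of test solution at 5 mg/ml in DMSO, with DMSO control holes and griseofulvin as the standard. Plates sat 1 h at 4 °C, then were incubated at 28 °C. Zone diameters were measured at 24–48 h.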

Bacillus subtilis [6] = assay: Ratio of compound to amoxicilline activity against Bacillus subtilis at 5 mg/ml after 24 to 48 hrs by agar diffusion technique; type: functional
Candida albicans [7] = assay: Ratio of compound to grisofulvin activity against Candida albicans at 5 mg/ml after 24 to 48 hrs by agar diffusion technique; type: functional
Aspergillus fumigatus [8] = assay: Ratio of compound to grisofulvin activity against Aspergillus fumigatus at 5 mg/ml after 24 to 48 hrs by agar diffusion technique; type: functional
[9] = tested on: Syncephalastrum racemosum; assay: Ratio of compound to grisofulvin activity against Syncephalastrum racemosum at 5 mg/ml after 24 to 48 hrs by agar diffusion technique; type: functional
[10] = tested on: Syncephalastrum racemosum; assay: Antifungal activity against Syncephalastrum racemosum at 5 mg/ml after 24 to 48 hrs by agar diffusion technique; type: functional; conditions: read-out: IZ; procedure, shortened: as §1
Bacillus subtilis [11] = assay: Antibacterial activity against Bacillus subtilis at 5 mg/ml after 24 to 48 hrs by agar diffusion technique; type: functional; conditions: read-out: IZ
Procedure, shortened: (§2)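 Hole-plate diffusion on nutrient agar (pH 6.2) seeded with clinical bacterial isolates. 1 cm wells were filled with 100 of a 5 mg/ml DMSO solution, with DMSO-only control wells and amoxicilline as the reference. Plates were held at 4 °C for 1 h, then incubated at 37 °C. Inhibition zone diameter was read after 24–48 h.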

Aspergillus fumigatus [12] = assay: Antifungal activity against Aspergillus fumigatus at 5 mg/ml after 24 to 48 hrs by agar diffusion technique; type: functional; conditions: read-out: IZ; procedure, shortened: as §1
Candida albicans [13] = assay: Antifungal activity against Candida albicans assessed as distortion of cellular sub-organs by transmission electron microscopy; type: functional, organism-based
Procedure, shortened: (§3)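 Treated A. fumigatus and C. albicans were fixed, dehydrated and stained. Ultrastructure was then examined by transmission electron microscopy at 80 kV and 25,000 magnification.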

Candida albicans [14] = assay: Antifungal activity against Candida albicans assessed as appearance of elongated and swollen cells at 100 uL by microscopy; type: functional, organism-based
Procedure, shortened: (§4)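 Agar cultures exposed to 100 of compound were examined directly by phase-contrast or bright-field microscopy with video-camera image analysis, at ×400 for multicellular and ×1000 for unicellular fungi.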

Geotrichum candidum [15] = assay: Antifungal activity against Geotrichum candidum at 5 mg/ml after 24 to 48 hrs by agar diffusion technique; type: functional; conditions: read-out: IZ; procedure, shortened: as §1
Aspergillus fumigatus [16] = assay: Antifungal activity against Aspergillus fumigatus assessed as aggregation of lysed mitochondria by transmission electron microscopy; type: functional, organism-based; procedure, shortened: as §3
Aspergillus fumigatus [17] = assay: Antifungal activity against Aspergillus fumigatus assessed as increase in thickness of hyphal cell wall and cell membrane by transmission electron microscopy; type: functional, organism-based; procedure, shortened: as §3
Staphylococcus aureus [18] = assay: Antibacterial activity against Staphylococcus aureus at 5 mg/ml after 24 to 48 hrs by agar diffusion technique; type: functional; conditions: read-out: IZ; procedure, shortened: as §2
Pseudomonas aeruginosa [19] = assay: Antibacterial activity against Pseudomonas aeruginosa at 5 mg/ml after 24 to 48 hrs by agar diffusion technique; type: functional; conditions: read-out: IZ; procedure, shortened: as §2
Candida albicans [20] = assay: Antifungal activity against Candida albicans assessed as increase in thickness of hyphal cell wall and cell membrane by transmission electron microscopy; type: functional, organism-based; procedure, shortened: as §3
Candida albicans [21] = assay: Antifungal activity against Candida albicans assessed as shrinking of cell membrane by transmission electron microscopy; type: functional, organism-based; procedure, shortened: as §3
Candida albicans [22] = assay: Antifungal activity against Candida albicans assessed as aggregation of lysed mitochondria by transmission electron microscopy; type: functional, organism-based; procedure, shortened: as §3
Aspergillus fumigatus [23] = assay: Antifungal activity against Aspergillus fumigatus assessed as distortion of cellular sub-organs by transmission electron microscopy; type: functional, organism-based; procedure, shortened: as §3
Staphylococcus aureus [24] = assay: Antibacterial activity against Staphylococcus aureus after 24 to 48 hrs by serial dilution technique; type: functional
Procedure, shortened: (§5)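 MIC by serial dilution: DMSO solutions started at a maximum of 500 and were diluted twofold in succession. Each dilution was inoculated with the test organism, and inhibition zones were measured by agar diffusion.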

Candida albicans [25] = assay: Antifungal activity against Candida albicans after 24 to 48 hrs by serial dilution technique; type: functional; procedure, shortened: as §5
Aspergillus fumigatus [26] = assay: Antifungal activity against Aspergillus fumigatus assessed as shrinking of cell membrane by transmission electron microscopy; type: functional, organism-based; procedure, shortened: as §3
Aspergillus fumigatus [27] = assay: Antifungal activity against Aspergillus fumigatus assessed as appearance of chlamydospore at 100 uL by microscopy; type: functional, organism-based; procedure, shortened: as §4
Escherichia coli [28] = assay: Antibacterial activity against Escherichia coli at 5 mg/ml after 24 to 48 hrs by agar diffusion technique; type: functional; conditions: read-out: IZ; procedure, shortened: as §2
Aspergillus fumigatus [29] = assay: Antifungal activity against Aspergillus fumigatus after 24 to 48 hrs by serial dilution technique; type: functional; procedure, shortened: as §5
Aspergillus fumigatus [30] = assay: Antifungal activity against Aspergillus fumigatus assessed as reduction in size of all morphological features by microscopy; type: functional, organism-based; procedure, shortened: as §4
Candida albicans [31] = assay: Antifungal activity against Candida albicans assessed as occurrence of cellular aggregation by microscopy; type: functional, organism-based; procedure, shortened: as §4

Row | SMILES | Ratio (Escherichia coli [1]) | Ratio (Staphylococcus aureus [2]) | Ratio (Geotrichum candidum [3]) | Ratio (Pseudomonas aeruginosa [4]) | zone of inhibition at 5000 µg/mL (Candida albicans [5]) | Ratio (Bacillus subtilis [6]) | Ratio (Candida albicans [7]) | Ratio (Aspergillus fumigatus [8]) | Ratio [9] | zone of inhibition at 5000 µg/mL [10] | zone of inhibition at 5000 µg/mL (Bacillus subtilis [11]) | zone of inhibition at 5000 µg/mL (Aspergillus fumigatus [12]) | zone of inhibition at 5000 µg/mL (Staphylococcus aureus [18]) | zone of inhibition at 5000 µg/mL (Escherichia coli [28]) | also measured
1 | CC(=N\NC(=O)c1oc2ccccc2c1C)/C(Cl)=N/Nc1ccccc1 | 0 | 0 | 0 | 0 | 6 mm | 0 | 0.6 | 0 | 0 | – | – | – | – | – | –
2 | CC(=N\NC(=O)c1oc2ccccc2c1C)/C(=N/Nc1ccc([N+](=O)[O-])cc1)NO | 0 | 0 | 0 | 0 | 9 mm | 0 | 0.9 | 0 | 1.05 | 20 mm | – | – | – | – | –
3 | Cc1c(C(=O)N/N=C/C=C/c2ccccc2)oc2ccccc12 | 0 | 0 | 0 | 0 | 5 mm | 0.33 | 0.5 | 0 | 0 | – | 8 mm | – | – | – | –
4 | CC(=N\NC(=O)c1oc2ccccc2c1C)/C(=N/Nc1ccc([N+](=O)[O-])cc1)N1CCCCC1 | 0.71 | 0.87 | 1.2 | 0.35 | 18 mm | 0.83 | 1.8 | 1.28 | 1.16 | 22 mm | 20 mm | 32 mm | 26 mm | 20 mm | Activity (Candida albicans [13]): Active; Activity (Candida albicans [14]): Active; zone of inhibition at 5000 µg/mL (Geotrichum candidum [15]): 12 mm; Activity (Aspergillus fumigatus [16]): Active; Activity (Aspergillus fumigatus [17]): Active; zone of inhibition at 5000 µg/mL (Pseudomonas aeruginosa [19]): 7 mm; Activity (Candida albicans [20]): Active; Activity (Candida albicans [21]): Active; Activity (Candida albicans [22]): Active; Activity (Aspergillus fumigatus [23]): Active; MIC (Staphylococcus aureus [24]): 75 µg/mL (≈ 162 µM); MIC (Candida albicans [25]): 75 µg/mL (≈ 162 µM); Activity (Aspergillus fumigatus [26]): Active; Activity (Aspergillus fumigatus [27]): Active; MIC (Aspergillus fumigatus [29]): 25 µg/mL (≈ 54.1 µM); Activity (Aspergillus fumigatus [30]): Active
5 | CC(=N\NC(=O)c1oc2ccccc2c1C)/C(=N/Nc1ccc([N+](=O)[O-])cc1)S(=O)(=O)c1ccccc1 | 0.21 | 0.27 | 0 | 0 | 15 mm | 0.42 | 1.5 | 0 | 0 | – | 10 mm | – | 8 mm | 6 mm | –
6 | Cc1c(C(=O)N/N=C(/C=C/c2ccc(Cl)cc2)C(=N/Nc2ccc(Br)cc2)\N2CCCCC2)oc2ccccc12 | 0.36 | 0.33 | 0 | 0 | 14 mm | 0.67 | 1.4 | 0 | 1.05 | 20 mm | 16 mm | – | 10 mm | 10 mm | –
7 | COc1ccc(N/N=C(Cl)/C(C)=N/NC(=O)c2oc3ccccc3c2C)cc1 | 0 | 0 | 0 | 0 | 10 mm | 0 | 1 | 0 | 0 | – | – | – | – | – | –
8 | CC1(C)S[C@@H]2[C@H](NC(=O)[C@H](N)c3ccc(O)cc3)C(=O)N2[C@H]1C(=O)O [AMOXICILLIN] | 1 | 1 | 1 | 1 | 10 mm | 1 | 1 | 1 | 1 | 19 mm | 24 mm | 25 mm | 30 mm | 28 mm | zone of inhibition at 5000 µg/mL (Geotrichum candidum [15]): 10 mm; zone of inhibition at 5000 µg/mL (Pseudomonas aeruginosa [19]): 20 mm; MIC (Staphylococcus aureus [24]): 50 µg/mL (≈ 137 µM)
9 | Cc1c(C(=O)N/N=C(/C=C/c2ccccc2)C(=N/Nc2ccc([N+](=O)[O-])cc2)\N2CCCCC2)oc2ccccc12 | 0.29 | 0 | 0 | 0 | 17 mm | 0 | 1.7 | 0 | 1.1 | 21 mm | – | – | – | 8 mm | –
10 | CC(=N\NC(=O)c1oc2ccccc2c1C)/C(Cl)=N/Nc1ccc(Br)cc1 | 0 | 0 | 0 | 0 | 10 mm | 0.38 | 1 | 0 | 0.26 | 5 mm | 9 mm | – | – | – | –
11 | COC1=CC(=O)C[C@@H](C)[C@]12Oc1c(Cl)c(OC)cc(OC)c1C2=O [GRISEOFULVIN] | – | – | – | – | – | – | – | – | – | – | – | – | – | – | MIC (Candida albicans [25]): 75 µg/mL (≈ 213 µM); MIC (Aspergillus fumigatus [29]): 50 µg/mL (≈ 142 µM); Activity (Candida albicans [31]): Active
12 | CC(=N\NC(=O)c1oc2ccccc2c1C)/C(Cl)=N/Nc1ccc([N+](=O)[O-])cc1 | 0.36 | 0.4 | 0.5 | 0.25 | 12 mm | 0.25 | 1.2 | 0.56 | 0 | – | 6 mm | 14 mm | 12 mm | 10 mm | zone of inhibition at 5000 µg/mL (Geotrichum candidum [15]): 5 mm; zone of inhibition at 5000 µg/mL (Pseudomonas aeruginosa [19]): 5 mm
13 | CC(=N\NC(=O)c1oc2ccccc2c1C)/C(=N/Nc1ccccc1)N1CCCCC1 | 0.61 | 0.5 | 0 | 0 | 14 mm | 0 | 1.4 | 1.12 | 0.84 | 16 mm | – | 28 mm | 15 mm | 17 mm | –
14 | Cc1c(C(=O)N/N=C(/C=C/c2ccccc2)C(=N/Nc2ccccc2)\N2CCCCC2)oc2ccccc12 | 0.5 | 0.53 | 0 | 0 | 15 mm | 0.63 | 1.5 | 0.84 | 1 | 19 mm | 15 mm | 21 mm | 16 mm | 14 mm | –
15 | C/C=N/NC(=O)c1oc2ccccc2c1C | 0.71 | 0.53 | 0 | 0 | 8 mm | 0 | 0.8 | 0 | 0 | – | – | – | 16 mm | 20 mm | –
16 | CC(=N\NC(=O)c1oc2ccccc2c1C)/C(Cl)=N/Nc1ccc(C)cc1 | 0 | 0 | 0 | 0 | 6 mm | 0.29 | 0.6 | 0 | 0 | – | 7 mm | – | – | – | –
